The source made the active and inactive calls.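 The calls were made as follows, unless noted: active = GFP response above 150% of the DMSO level; inconclusive = fewer than 70 events counted for a yeast strain; inactive = the rest.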
Legend:
[1] = hit retest on RPL19A-GFP reporter strain – cell-based, S. cerevisiae, flow cytometry, cherry picks, mother/daughter gates, confirmation (AID 2270;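 active = GFP response below 50% of the DMSO control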); settings: 3 h, at 10 µM, stronger effect = lower value, 100 = same GFP as DMSO wells
[2] = yeast TOR pathway reporter LAP4-GFP change – cell-based, cherry picks, flow cytometry, mother/daughter gates, confirmation (AID 2271;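 active = GFP response above 150% of the DMSO control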;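 also: ratio of sample to DMSO plate mean so 100% equals DMSO level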); settings: S. cerevisiae LAP4-GFP strain, 3 h, at 10 µM, stronger effect = higher value, 100 means same as DMSO control
Summary of the method: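 Material: Alexa 633-stained baker's yeast GFP-fusion strain; Compound dosing: single test-compound dose, 10 µM final; Incubation: 30 °C, 3 h compound incubation, rotating; Detection: HT flow cytometry, GFP fluorescence channel; Control set: positive rapamycin (400 ng/mL), negative DMSO.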

[3] = TOR pathway reporter MEP2-GFP, retest of hits – S. cerevisiae, flow cytometry GFP, cherry picks, confirmation (AID 2272;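 active = GFP response above 150% of the DMSO control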;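 also: ratio of well signal to plate DMSO mean so 100% equals DMSO level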); settings: S. cerevisiae MEP2-GFP strain, 3 h, at 10 µM, stronger effect = higher value
[4] = yeast AGP1-GFP fluorescence change, single-dose – cell-based, flow cytometry, S. cerevisiae, cherry picks, confirmation (AID 2273);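 also: median GFP channel fluorescence over the whole cell population gate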; settings: S. cerevisiae AGP1-GFP strain, 3 h, at 10 µM
[5] = TOR pathway CIT2 reporter hit retest – S. cerevisiae, GFP fusion, cherry picks, mother/daughter gates, confirmation (AID 2274); settings: S. cerevisiae CIT2-GFP strain, flow cytometry, 3 h, at 10 µM, stronger effect = higher value
[6] = measured here: daughter cell gate
[7] = measured here: mother cell gate
[8] = measured here: daughter cell gate response
[9] = measured here: mother cell gate response

Structure (SMILES) | GFP response vs DMSO [1] | GFP response vs DMSO [1, 6] [%] | GFP response vs DMSO [1, 7] [%] | GFP response relative to DMSO [2] | GFP response relative to DMSO [2, 8] [%] | GFP response relative to DMSO [2, 9] [%] | GFP response vs DMSO [3] | GFP response, % of DMSO [4] | GFP response, % of DMSO [5] | GFP response, % of DMSO [5, 6] [%] | GFP response, % of DMSO [5, 7] [%]
C=CCn1c(C)c(/C=C/c2cc[n+](C)cc2)c2ccccc21 | 99.6% (inactive) | 99.8 | 98.1 | 133% (inactive) | 136 | 129 | 147% (inactive) | 101% (inactive) | 141% (inactive) | 142 | 139
CCN(CC)S(=O)(=O)c1ccc(O)c(C(=O)OCC(=O)NC2CCCC2)c1 | 99.2% (inactive) | 97.9 | 99.5 | 98.2% (inactive) | 97.5 | 97.3 | 96.8% (inactive) | 102% (inactive) | 105% (inactive) | 103 | 103
Cc1[nH][nH]c(=O)c1C(c1ccc(N(C)C)c(Br)c1)c1c(C)[nH][nH]c1=O | 99.3% (inactive) | 98 | 99.2 | 116% (inactive) | 115 | 114 | 104% (inactive) | 105% (inactive) | 96.4% (inactive) | 96.4 | 94.5
Brc1ccc2c(c1)OCCOCCOc1cc(Br)ccc1OCCOCCOCCO2 | 99% (inactive) | 98.4 | 96.9 | 126% (inactive) | 123 | 126 | 111% (inactive) | 92.7% (inactive) | 96.9% (inactive) | 97.2 | 93.8
Cc1c(Cc2ccccc2)c(NCCN(C)C)n2c(nc3ccccc32)c1C#N | 116% (inactive) | 45.5 | 99 | 249% (active) | 167 | 218 | 187% (active) | 143% (inactive) | 116% (inactive) | 135 | 92.8
CC1(C)CC(=O)C2=C(C1)OC1=C(C(=O)CC(C)(C)C1)C2c1ccc(O)cc1O | 104% (inactive) | 105 | 99.8 | 143% (inactive) | 139 | 143 | 97.8% (inactive) | 96.3% (inactive) | 95.2% (inactive) | 103 | 89.1
O=C(/C=C/c1ccccc1)c1ccccc1O | 103% (inactive) | 105 | 103 | 130% (inactive) | 130 | 129 | 153% (inactive) | 108% (inactive) | 137% (inactive) | 139 | 132
COc1ccc(/C=C2/C(=O)ON=C2c2ccccc2)cc1OC | 102% (inactive) | 107 | 99.2 | 101% (inactive) | 102 | 99.5 | 102% (inactive) | 101% (inactive) | 102% (inactive) | 106 | 95.6
CCOC(=O)N/C(N)=N/c1nc2ccccc2s1 | 85.9% (inactive) | 82.1 | 86.6 | 120% (inactive) | 113 | 126 | 102% (inactive) | 95% (inactive) | 92.6% (inactive) | 86.7 | 93.4
Cc1cc(=O)oc2cc(OC(C)C(=O)NC3CCCC3)ccc12 (configuration not stated) | 102% (inactive) | 100 | 102 | 95.7% (inactive) | 94.2 | 95.2 | 101% (inactive) | 105% (inactive) | 95.9% (inactive) | 93.8 | 95.6
Cc1cccc(C(=O)Nc2ccc(O)cc2)c1 | 97.6% (inactive) | 97 | 97.3 | 100% (inactive) | 99 | 101 | 108% (inactive) | 104% (inactive) | 103% (inactive) | 101 | 104
O=S(=O)(c1ccc(Oc2ccc(Br)cc2)cc1)N1CCOCC1 | 103% (inactive) | 102 | 103 | 86% (inactive) | 86.4 | 83.7 | 97.5% (inactive) | 90.1% (inactive) | 95% (inactive) | 96.4 | 93.3
C=CCOc1ccc(/C=C2\N=C(C)OC2=O)cc1OC | 105% (inactive) | 107 | 103 | 137% (inactive) | 136 | 136 | 119% (inactive) | 94.5% (inactive) | 103% (inactive) | 106 | 99.7
COc1ccc(-c2noc(-c3cccc(Cl)c3)n2)cc1OC | 98% (inactive) | 97.3 | 97.6 | 102% (inactive) | 101 | 101 | 102% (inactive) | 96.2% (inactive) | 99.3% (inactive) | 102 | 96.8
Cc1ccn2c(NC(=O)c3ccco3)c(-c3ccccc3)nc2c1 | 98.6% (inactive) | 100 | 96.6 | 96.7% (inactive) | 96 | 96.1 | 107% (inactive) | 94.8% (inactive) | 103% (inactive) | 103 | 101
O=C(O)c1ccn2c(C(=O)c3ccccc3)c(-c3ccccc3)cc2c1 | 91.1% (inactive) | 88.6 | 95.4 | 113% (inactive) | 112 | 116 | 94.1% (inactive) | 88.2% (inactive) | 96.9% (inactive) | 95.4 | 97.3
CS/C(N)=N/N=C/c1ccc2c(c1)OCO2 | 97.8% (inactive) | 98.9 | 97.7 | 106% (inactive) | 102 | 108 | 100% (inactive) | 102% (inactive) | 103% (inactive) | 103 | 102
CCCCC1OC23CCCCC2C(C#N)(C(=N)O3)C1(C#N)C#N (configuration not stated) | 101% (inactive) | 100 | 96.8 | 118% (inactive) | 117 | 111 | 176% (active) | 103% (inactive) | 119% (inactive) | 103 | 98.7
COc1ccc(CN2CCSc3sccc3C2=O)cc1 | 93.2% (inactive) | 90.7 | 93.9 | 110% (inactive) | 109 | 112 | 92.6% (inactive) | 97.3% (inactive) | 102% (inactive) | 103 | 102
Cn1cnnc1SCC(=O)Nc1nc(-c2ccc(F)cc2)cs1 | 100% (inactive) | 99.1 | 101 | 97% (inactive) | 95.9 | 97.3 | 103% (inactive) | 99.4% (inactive) | 102% (inactive) | 103 | 102
O=C1C(Cl)=C(N2CCN(Cc3ccccc3)CC2)C(=O)N1c1ccccc1 | 98.6% (inactive) | 98.4 | 98.5 | 96.2% (inactive) | 95.6 | 96.2 | 100% (inactive) | 97.8% (inactive) | 99.1% (inactive) | 98.1 | 96.6
COC(=O)Cn1cc(/C=C/[N+](=O)[O-])c2ccccc21 | 101% (inactive) | 103 | 100 | 145% (inactive) | 146 | 145 | 101% (inactive) | 103% (inactive) | 106% (inactive) | 108 | 103
O=C1C(Cl)=C(Nc2ccc(F)cc2)C(=O)N1CCc1ccccc1 | 100% (inactive) | 99.3 | 101 | 95.7% (inactive) | 95.9 | 96.2 | 101% (inactive) | 104% (inactive) | 100% (inactive) | 101 | 99.3
COc1cccc(NC(=O)/C=C/c2ccc([N+](=O)[O-])cc2)c1 | 96% (inactive) | 97.6 | 93.2 | 102% (inactive) | 101 | 104 | 109% (inactive) | 95.7% (inactive) | 88.6% (inactive) | 90.2 | 88.2
O=C(Nc1cccc(C(F)(F)F)c1)Oc1ccc(Cl)c2cccnc12 | 98% (inactive) | 97.6 | 98.2 | 110% (inactive) | 108 | 111 | 103% (inactive) | 99.3% (inactive) | 108% (inactive) | 110 | 107
Cc1nc(Sc2ccc(Br)cc2)c(C#N)c(C)c1[N+](=O)[O-] | 106% (inactive) | 105 | 104 | 98.2% (inactive) | 97.5 | 98.4 | 101% (inactive) | 96.1% (inactive) | 98.8% (inactive) | 97.4 | 76
Cc1ccc(NC(=S)c2nc3ccccc3[nH]2)cc1 | 101% (inactive) | 99.6 | 99.3 | 125% (inactive) | 120 | 128 | 109% (inactive) | 88.3% (inactive) | 102% (inactive) | 103 | 99.3

Reference: PubChem BioAssay
